Measured values as given in ChEMBL document CHEMBL5058577, “EUbOPEN Chemogenomics Library 2 (Multiplex)” (2022).

Test system: Fibroblast
Experiment: Multiplex assay against human fibroblast
Format: toxicity, cell-based
In short: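 Live cells were stained at seeding with Hoechst33342, BioTracker Green Microtubule Cytoskeleton Dye, MitoTracker Red and Annexin V Alexa Fluor 680. Following compound addition, they were imaged on a CQ1 microscope at 37°C and 5% CO2 and gated by CellPathfinder machine learning into Hoechst high-intensity objects or normal cells, with normal cells split into healthy, pyknosed or fragmented nuclei and pyknosed cells into mitotic or apoptotic. Tubulin, mitochondrial-mass and membrane-permeability phenotypes are per cents of healthy-nucleus cells.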

[1] = 12 h, 1 µM, compound concentration 1 uM, replicate 1
[2] = 12 h, 1 µM, compound concentration 1 uM, replicate 2
[3] = 12 h, 10 µM, compound concentration 10 uM, replicate 1
[4] = 12 h, 10 µM, compound concentration 10 uM, replicate 2
[5] = 24 h, 1 µM, compound concentration 1 uM, replicate 1
[6] = 24 h, 1 µM, compound concentration 1 uM, replicate 2
[7] = 24 h, 10 µM, compound concentration 10 uM, replicate 1
[8] = 24 h, 10 µM, compound concentration 10 uM, replicate 2
[9] = 48 h, 1 µM, compound concentration 1 uM, replicate 1
[10] = 48 h, 1 µM, compound concentration 1 uM, replicate 2
[11] = 48 h, 10 µM, compound concentration 10 uM, replicate 1
[12] = 48 h, 10 µM, compound concentration 10 uM, replicate 2

O=C(CCCc1ccccc1)Nc1nc2ccccc2c(=O)s1
Population Apoptotic (%) [1]: 58% | Population Fragmented Nuclei (%) [1]: 9% | Population Healthy Nuclei (%) [1]: 66% | Population Hoechst High Intensity Objects (%) [1]: 2% | Population Membrane Permeable-Phenotype (%) [1]: 0% | Population Mitochondria Different-Phenotype (%) [1]: 4% | Population Mitotic Cells (%) [1]: 41% | Population Normal (%) [1]: 97% | Population Pyknosed Nuclei (%) [1]: 23% | Population Tubulin-Different-Phenotype (%) [1]: 34% | Total Cell Count [1]: 127 | Population Apoptotic (%) [2]: 34% | Population Fragmented Nuclei (%) [2]: 19% | Population Healthy Nuclei (%) [2]: 49% | Population Hoechst High Intensity Objects (%) [2]: 3% | Population Membrane Permeable-Phenotype (%) [2]: 9% | Population Mitochondria Different-Phenotype (%) [2]: 7% | Population Mitotic Cells (%) [2]: 65% | Population Normal (%) [2]: 96% | Population Pyknosed Nuclei (%) [2]: 31% | Population Tubulin-Different-Phenotype (%) [2]: 35% | Total Cell Count [2]: 135 | Population Apoptotic (%) [3]: 51% | Population Fragmented Nuclei (%) [3]: 21% | Population Healthy Nuclei (%) [3]: 58% | Population Hoechst High Intensity Objects (%) [3]: 2% | Population Membrane Permeable-Phenotype (%) [3]: 1% | Population Mitochondria Different-Phenotype (%) [3]: 4% | Population Mitotic Cells (%) [3]: 48% | Population Normal (%) [3]: 97% | Population Pyknosed Nuclei (%) [3]: 20% | Population Tubulin-Different-Phenotype (%) [3]: 28% | Total Cell Count [3]: 147 | Population Apoptotic (%) [4]: 31% | Population Fragmented Nuclei (%) [4]: 26% | Population Healthy Nuclei (%) [4]: 38% | Population Hoechst High Intensity Objects (%) [4]: 12% | Population Membrane Permeable-Phenotype (%) [4]: 13% | Population Mitochondria Different-Phenotype (%) [4]: 17% | Population Mitotic Cells (%) [4]: 68% | Population Normal (%) [4]: 87% | Population Pyknosed Nuclei (%) [4]: 35% | Population Tubulin-Different-Phenotype (%) [4]: 48% | Total Cell Count [4]: 133 | Population Apoptotic (%) [5]: 50% | Population Fragmented Nuclei (%) [5]: 13% | Population Healthy Nuclei (%) [5]: 68% | Population Hoechst High Intensity Objects (%) [5]: 2% | Population Membrane Permeable-Phenotype (%) [5]: 0% | Population Mitochondria Different-Phenotype (%) [5]: 5% | Population Mitotic Cells (%) [5]: 50% | Population Normal (%) [5]: 97% | Population Pyknosed Nuclei (%) [5]: 18% | Population Tubulin-Different-Phenotype (%) [5]: 20% | Total Cell Count [5]: 147 | Population Apoptotic (%) [6]: 42% | Population Fragmented Nuclei (%) [6]: 21% | Population Healthy Nuclei (%) [6]: 51% | Population Hoechst High Intensity Objects (%) [6]: 5% | Population Membrane Permeable-Phenotype (%) [6]: 4% | Population Mitochondria Different-Phenotype (%) [6]: 4% | Population Mitotic Cells (%) [6]: 57% | Population Normal (%) [6]: 94% | Population Pyknosed Nuclei (%) [6]: 26% | Population Tubulin-Different-Phenotype (%) [6]: 35% | Total Cell Count [6]: 131 | Population Apoptotic (%) [7]: 46% | Population Fragmented Nuclei (%) [7]: 19% | Population Healthy Nuclei (%) [7]: 60% | Population Hoechst High Intensity Objects (%) [7]: 5% | Population Membrane Permeable-Phenotype (%) [7]: 0% | Population Mitochondria Different-Phenotype (%) [7]: 3% | Population Mitotic Cells (%) [7]: 53% | Population Normal (%) [7]: 94% | Population Pyknosed Nuclei (%) [7]: 20% | Population Tubulin-Different-Phenotype (%) [7]: 15% | Total Cell Count [7]: 135 | Population Apoptotic (%) [8]: 53% | Population Fragmented Nuclei (%) [8]: 34% | Population Healthy Nuclei (%) [8]: 39% | Population Membrane Permeable-Phenotype (%) [8]: 18% | Population Mitochondria Different-Phenotype (%) [8]: 14% | Population Mitotic Cells (%) [8]: 46% | Population Pyknosed Nuclei (%) [8]: 25% | Population Tubulin-Different-Phenotype (%) [8]: 62% | Total Cell Count [8]: 134 | Population Apoptotic (%) [9]: 59% | Population Fragmented Nuclei (%) [9]: 13% | Population Healthy Nuclei (%) [9]: 66% | Population Hoechst High Intensity Objects (%) [9]: 5% | Population Membrane Permeable-Phenotype (%) [9]: 1% | Population Mitochondria Different-Phenotype (%) [9]: 1% | Population Mitotic Cells (%) [9]: 40% | Population Normal (%) [9]: 94% | Population Pyknosed Nuclei (%) [9]: 19% | Population Tubulin-Different-Phenotype (%) [9]: 32% | Total Cell Count [9]: 146 | Population Apoptotic (%) [10]: 42% | Population Fragmented Nuclei (%) [10]: 26% | Population Healthy Nuclei (%) [10]: 58% | Population Hoechst High Intensity Objects (%) [10]: 2% | Population Membrane Permeable-Phenotype (%) [10]: 4% | Population Mitochondria Different-Phenotype (%) [10]: 6% | Population Mitotic Cells (%) [10]: 57% | Population Normal (%) [10]: 97% | Population Pyknosed Nuclei (%) [10]: 15% | Population Tubulin-Different-Phenotype (%) [10]: 50% | Total Cell Count [10]: 127 | Population Apoptotic (%) [11]: 58% | Population Fragmented Nuclei (%) [11]: 19% | Population Healthy Nuclei (%) [11]: 58% | Population Hoechst High Intensity Objects (%) [11]: 2% | Population Membrane Permeable-Phenotype (%) [11]: 1% | Population Mitochondria Different-Phenotype (%) [11]: 2% | Population Mitotic Cells (%) [11]: 41% | Population Normal (%) [11]: 97% | Population Pyknosed Nuclei (%) [11]: 22% | Population Tubulin-Different-Phenotype (%) [11]: 26% | Total Cell Count [11]: 143 | Population Apoptotic (%) [12]: 77% | Population Fragmented Nuclei (%) [12]: 40% | Population Healthy Nuclei (%) [12]: 43% | Population Hoechst High Intensity Objects (%) [12]: 5% | Population Membrane Permeable-Phenotype (%) [12]: 10% | Population Mitochondria Different-Phenotype (%) [12]: 14% | Population Mitotic Cells (%) [12]: 22% | Population Normal (%) [12]: 94% | Population Pyknosed Nuclei (%) [12]: 16% | Population Tubulin-Different-Phenotype (%) [12]: 73% | Total Cell Count [12]: 119
